Test results published in ChEMBL document CHEMBL3351780, “Novel hybrids of metronidazole and quinolones: synthesis, bioactive evaluation, cytotoxicity, preliminary antimicrobial mechanism and effect of metal ions on their transportation by human serum albumin” (Eur J Med Chem, 2014).
Converted amounts (≈) assume the structure as drawn.

Tests used:
Format in all cases: functional
Cyberlindnera jadinii = assay: Antifungal activity against Candida utilis after 24 hrs by microbroth dilution method; conditions: Williopsis jadinii
How it was run: (§1)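 Spore suspension prepared in sterile distilled water from one-day-old cultures on Sabouraud agar, final 1-5 x 10^3 spores/mL. Compounds were serially diluted in RPMI 1640 to give eleven dilutions. Incubation at 35 °C for 24 h. Growth read visually and spectrophotometrically, in triplicate. MIC is the lowest concentration with complete inhibition.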

Shigella dysenteriae = assay: Antibacterial activity against Shigella dysenteriae by two-fold serial dilution method
How it was run: (§2)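 MIC read as the lowest concentration giving complete growth inhibition. Two-fold serial dilutions were made in 96-well plates following NCCLS, giving a series down to 0.5 µg/mL (…32, 16, 8, 4, 2, 1, 0.5). Plates were inoculated and incubated at 37 °C for 24 h. A DMSO-with-inoculum control without drug was included. Growth was monitored visually and spectrophotometrically, in triplicate.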

Saccharomyces cerevisiae = assay: Antifungal activity against Saccharomyces cerevisiae after 24 hrs by microbroth dilution method; how it was run: as §1
Staphylococcus aureus [1] = assay: Antibacterial activity against methicillin-resistant Staphylococcus aureus N315 by two-fold serial dilution method; how it was run: as §2
Escherichia coli = assay: Antibacterial activity against Escherichia coli DH52 by two-fold serial dilution method
How it was run: (§3)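 Standard two-fold serial dilution in 96-well microtest plates following NCCLS. Top dilutions printed as 32, 16, 8, 4, 2, 1, 0.5 ug/mL. Wells inoculated and held at 37 °C for 24 h. Growth judged visually and by spectrophotometer, in triplicate. MIC is the lowest concentration giving complete growth inhibition.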

Bacillus spizizenii = assay: Antibacterial activity against Bacillus subtilis ATCC 6633 by two-fold serial dilution method; how it was run: as §3
Candida albicans = assay: Antifungal activity against Candida albicans ATCC 76615 after 24 hrs by microbroth dilution method; conditions: ATCC 76615, 24 h; how it was run: as §1
Pseudomonas aeruginosa = assay: Antibacterial activity against Pseudomonas aeruginosa by two-fold serial dilution method; how it was run: as §3
[2] = Antibacterial activity against Eberthella typhosa by two-fold serial dilution method; how it was run: as §2
Pichia norvegensis = assay: Antifungal activity against Candida mycoderma after 24 hrs by microbroth dilution method
Micrococcus luteus = assay: Antibacterial activity against Micrococcus luteus by two-fold serial dilution method; how it was run: as §3
Staphylococcus aureus [3] = assay: Antibacterial activity against Staphylococcus aureus ATCC 25923 by two-fold serial dilution method; how it was run: as §3

Structure (SMILES)	MIC (Cyberlindnera jadinii)	MIC (Shigella dysenteriae)	MIC (Saccharomyces cerevisiae)	MIC (Staphylococcus aureus [1])	MIC (Escherichia coli)	MIC (Bacillus spizizenii)	MIC (Candida albicans)	MIC (Pseudomonas aeruginosa)	MIC [2]	MIC (Pichia norvegensis)	MIC (Micrococcus luteus)	MIC (Staphylococcus aureus [3])
CCOC(=O)c1cn(CC(O)Cn2cnc([N+](=O)[O-])c2)c2ccc(OC)cc2c1=O (racemic)	8 mg/L (≈ 19.2 µM)	32 mg/L (≈ 76.9 µM)	4 mg/L (≈ 9.61 µM)	4 mg/L (≈ 9.61 µM)	2 mg/L (≈ 4.8 µM)	64 mg/L (≈ 154 µM)	16 mg/L (≈ 38.4 µM)	64 mg/L (≈ 154 µM)	256 mg/L (≈ 615 µM)	512 mg/L (≈ 1230 µM)	512 mg/L (≈ 1230 µM)	4 mg/L (≈ 9.61 µM)
CCOC(=O)c1cn(CC(O)Cn2c([N+](=O)[O-])cnc2C)c2cc(Cl)c(F)cc2c1=O (racemic)	256 mg/L (≈ 565 µM)	16 mg/L (≈ 35.3 µM)	16 mg/L (≈ 35.3 µM)	4 mg/L (≈ 8.83 µM)	64 mg/L (≈ 141 µM)	8 mg/L (≈ 17.7 µM)	128 mg/L (≈ 283 µM)	32 mg/L (≈ 70.7 µM)	8 mg/L (≈ 17.7 µM)	128 mg/L (≈ 283 µM)	128 mg/L (≈ 283 µM)	64 mg/L (≈ 141 µM)
CCOC(=O)c1cn(CC2CO2)c2c(F)cc(F)cc2c1=O (racemic)	512 mg/L (≈ 1660 µM)					32 mg/L (≈ 103 µM)			2 mg/L (≈ 6.47 µM)	16 mg/L (≈ 51.7 µM)		
CCOC(=O)c1cn(CC(O)Cn2cnc([N+](=O)[O-])c2)c2cc(Cl)c(F)cc2c1=O (racemic)	32 mg/L (≈ 72.9 µM)	16 mg/L (≈ 36.5 µM)	64 mg/L (≈ 146 µM)	4 mg/L (≈ 9.12 µM)	32 mg/L (≈ 72.9 µM)	16 mg/L (≈ 36.5 µM)	32 mg/L (≈ 72.9 µM)	16 mg/L (≈ 36.5 µM)	8 mg/L (≈ 18.2 µM)	128 mg/L (≈ 292 µM)	16 mg/L (≈ 36.5 µM)	16 mg/L (≈ 36.5 µM)
CCOC(=O)c1cn(CC(O)Cn2cnc([N+](=O)[O-])c2)c2c(Cl)cc(Cl)cc2c1=O (racemic)	256 mg/L (≈ 562 µM)	8 mg/L (≈ 17.6 µM)	32 mg/L (≈ 70.3 µM)	64 mg/L (≈ 141 µM)	16 mg/L (≈ 35.1 µM)	4 mg/L (≈ 8.79 µM)	64 mg/L (≈ 141 µM)	16 mg/L (≈ 35.1 µM)	16 mg/L (≈ 35.1 µM)	64 mg/L (≈ 141 µM)	8 mg/L (≈ 17.6 µM)	32 mg/L (≈ 70.3 µM)
CCOC(=O)c1cn(CC(O)Cn2cnc([N+](=O)[O-])c2)c2ccc(C)cc2c1=O (racemic)	8 mg/L (≈ 20 µM)	8 mg/L (≈ 20 µM)	8 mg/L (≈ 20 µM)	16 mg/L (≈ 40 µM)	8 mg/L (≈ 20 µM)	8 mg/L (≈ 20 µM)	2 mg/L (≈ 5 µM)	4 mg/L (≈ 9.99 µM)	4 mg/L (≈ 9.99 µM)	128 mg/L (≈ 320 µM)	8 mg/L (≈ 20 µM)	16 mg/L (≈ 40 µM)
CCOC(=O)c1cn(CC(O)Cn2c([N+](=O)[O-])cnc2C)c2cc(C(F)(F)F)ccc2c1=O (racemic)	128 mg/L (≈ 273 µM)	2 mg/L (≈ 4.27 µM)	8 mg/L (≈ 17.1 µM)	8 mg/L (≈ 17.1 µM)	2 mg/L (≈ 4.27 µM)	16 mg/L (≈ 34.2 µM)	8 mg/L (≈ 17.1 µM)	8 mg/L (≈ 17.1 µM)	4 mg/L (≈ 8.54 µM)	32 mg/L (≈ 68.3 µM)	4 mg/L (≈ 8.54 µM)	4 mg/L (≈ 8.54 µM)
CCOC(=O)c1cn(CC(O)Cn2c([N+](=O)[O-])cnc2C)c2c(F)cccc2c1=O (racemic)	512 mg/L (≈ 1220 µM)	8 mg/L (≈ 19.1 µM)	256 mg/L (≈ 612 µM)	8 mg/L (≈ 19.1 µM)	16 mg/L (≈ 38.2 µM)	16 mg/L (≈ 38.2 µM)	128 mg/L (≈ 306 µM)	16 mg/L (≈ 38.2 µM)	4 mg/L (≈ 9.56 µM)	128 mg/L (≈ 306 µM)	8 mg/L (≈ 19.1 µM)	32 mg/L (≈ 76.5 µM)
CCOC(=O)c1cn(CC2CO2)c2ccc(F)cc2c1=O (racemic)						64 mg/L (≈ 220 µM)			8 mg/L (≈ 27.5 µM)	8 mg/L (≈ 27.5 µM)		
CCOC(=O)c1cn(CC(O)Cn2c([N+](=O)[O-])cnc2C)c2c(F)cc(F)cc2c1=O (racemic)	64 mg/L (≈ 147 µM)	16 mg/L (≈ 36.7 µM)	64 mg/L (≈ 147 µM)	16 mg/L (≈ 36.7 µM)	4 mg/L (≈ 9.17 µM)	32 mg/L (≈ 73.3 µM)	128 mg/L (≈ 293 µM)	4 mg/L (≈ 9.17 µM)	4 mg/L (≈ 9.17 µM)	64 mg/L (≈ 147 µM)	4 mg/L (≈ 9.17 µM)	8 mg/L (≈ 18.3 µM)
CCOC(=O)c1cn(CC(O)Cn2c([N+](=O)[O-])cnc2C)c2ccc(OC)cc2c1=O (racemic)	256 mg/L (≈ 595 µM)	32 mg/L (≈ 74.3 µM)	2 mg/L (≈ 4.65 µM)	8 mg/L (≈ 18.6 µM)	8 mg/L (≈ 18.6 µM)	8 mg/L (≈ 18.6 µM)	8 mg/L (≈ 18.6 µM)	64 mg/L (≈ 149 µM)	16 mg/L (≈ 37.2 µM)	256 mg/L (≈ 595 µM)	256 mg/L (≈ 595 µM)	16 mg/L (≈ 37.2 µM)
CCOC(=O)c1cn(CC(O)Cn2cnc([N+](=O)[O-])c2)c2cc(C(F)(F)F)ccc2c1=O (racemic)	16 mg/L (≈ 35.2 µM)	16 mg/L (≈ 35.2 µM)	16 mg/L (≈ 35.2 µM)	4 mg/L (≈ 8.8 µM)	128 mg/L (≈ 282 µM)	4 mg/L (≈ 8.8 µM)	16 mg/L (≈ 35.2 µM)	64 mg/L (≈ 141 µM)	64 mg/L (≈ 141 µM)	32 mg/L (≈ 70.4 µM)	8 mg/L (≈ 17.6 µM)	8 mg/L (≈ 17.6 µM)
CCOC(=O)c1cn(CC(O)Cn2c([N+](=O)[O-])cnc2C)c2ccc(C)cc2c1=O (racemic)	256 mg/L (≈ 618 µM)	4 mg/L (≈ 9.65 µM)	4 mg/L (≈ 9.65 µM)	8 mg/L (≈ 19.3 µM)	4 mg/L (≈ 9.65 µM)	8 mg/L (≈ 19.3 µM)	2 mg/L (≈ 4.83 µM)	8 mg/L (≈ 19.3 µM)	8 mg/L (≈ 19.3 µM)	256 mg/L (≈ 618 µM)	16 mg/L (≈ 38.6 µM)	8 mg/L (≈ 19.3 µM)
CCOC(=O)c1cn(CC(O)Cn2c([N+](=O)[O-])cnc2C)c2c(Cl)cc(Cl)cc2c1=O (racemic)	256 mg/L (≈ 546 µM)	8 mg/L (≈ 17 µM)	128 mg/L (≈ 273 µM)	32 mg/L (≈ 68.2 µM)	16 mg/L (≈ 34.1 µM)	8 mg/L (≈ 17 µM)	64 mg/L (≈ 136 µM)	16 mg/L (≈ 34.1 µM)	8 mg/L (≈ 17 µM)	64 mg/L (≈ 136 µM)	16 mg/L (≈ 34.1 µM)	16 mg/L (≈ 34.1 µM)
CCOC(=O)c1cn(CC2CO2)c2ccc(C)cc2c1=O (racemic)						64 mg/L (≈ 223 µM)			2 mg/L (≈ 6.96 µM)	8 mg/L (≈ 27.8 µM)		
CCOC(=O)c1cn(CC2CO2)c2ccc(OC)cc2c1=O (racemic)	512 mg/L (≈ 1690 µM)	64 mg/L (≈ 211 µM)	4 mg/L (≈ 13.2 µM)	64 mg/L (≈ 211 µM)	16 mg/L (≈ 52.8 µM)	16 mg/L (≈ 52.8 µM)	64 mg/L (≈ 211 µM)	32 mg/L (≈ 106 µM)	1 mg/L (≈ 3.3 µM)	32 mg/L (≈ 106 µM)	128 mg/L (≈ 422 µM)	32 mg/L (≈ 106 µM)
CCOC(=O)c1cn(CC(O)Cn2cnc([N+](=O)[O-])c2)c2c(F)cccc2c1=O (racemic)	16 mg/L (≈ 39.6 µM)	16 mg/L (≈ 39.6 µM)	256 mg/L (≈ 633 µM)	8 mg/L (≈ 19.8 µM)	32 mg/L (≈ 79.1 µM)	32 mg/L (≈ 79.1 µM)	128 mg/L (≈ 317 µM)	32 mg/L (≈ 79.1 µM)	32 mg/L (≈ 79.1 µM)	256 mg/L (≈ 633 µM)	64 mg/L (≈ 158 µM)	256 mg/L (≈ 633 µM)
CCOC(=O)c1cn(CC(O)Cn2c([N+](=O)[O-])cnc2C)c2ccc(F)cc2c1=O (racemic)	128 mg/L (≈ 306 µM)	8 mg/L (≈ 19.1 µM)	32 mg/L (≈ 76.5 µM)	4 mg/L (≈ 9.56 µM)	8 mg/L (≈ 19.1 µM)	8 mg/L (≈ 19.1 µM)	64 mg/L (≈ 153 µM)	16 mg/L (≈ 38.2 µM)	4 mg/L (≈ 9.56 µM)	128 mg/L (≈ 306 µM)	8 mg/L (≈ 19.1 µM)	16 mg/L (≈ 38.2 µM)
